Screening results: PubChem BioAssay, Sanford-Burnham Center for Chemical Genomics
This is a sample that favours compounds with a hit; in the whole collection about 1.5% have one here.
CCR6 antagonist – antagonists of human CCR6 receptor; P51684; CHO-K1 CCR6 PathHunter beta-arrestin, luminescence, CCL20-stimulated; inhibition, % at 20 µM; 0.49% of 340,000 active; AID 493098;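 active = compounds whose inhibition of the agonist-driven luminescence signal at 20 µM reaches about 50%, limit read from the data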;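 also: cells stimulated with CCL20 at 14 nM final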
CXCR6 block – CXCR6 (human) receptor inhibition; CHO-K1 PathHunter CXCR6 beta-arrestin, luminescence; inhibition, % at 20 µM; 0.36% of 360,000 active; AID 602244; in the data active = inhibition above about 34%, passing the limit was not always enough;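 also: antagonist mode with CXCL16 agonist at 10 nM final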
APJ antag – antagonists of human APJ apelin receptor. P35414. CHO-K1 APJ beta-arrestin complementation, luminescence. inhibition, % at 20 µM. 0.32% of 330,000 active;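 active = inhibition above about 40% at 20 µM, limit read from the data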;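 also: cells challenged with 10 nM apelin-13 agonist together with compound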
Target sequence (P35414 whole entry, looked up): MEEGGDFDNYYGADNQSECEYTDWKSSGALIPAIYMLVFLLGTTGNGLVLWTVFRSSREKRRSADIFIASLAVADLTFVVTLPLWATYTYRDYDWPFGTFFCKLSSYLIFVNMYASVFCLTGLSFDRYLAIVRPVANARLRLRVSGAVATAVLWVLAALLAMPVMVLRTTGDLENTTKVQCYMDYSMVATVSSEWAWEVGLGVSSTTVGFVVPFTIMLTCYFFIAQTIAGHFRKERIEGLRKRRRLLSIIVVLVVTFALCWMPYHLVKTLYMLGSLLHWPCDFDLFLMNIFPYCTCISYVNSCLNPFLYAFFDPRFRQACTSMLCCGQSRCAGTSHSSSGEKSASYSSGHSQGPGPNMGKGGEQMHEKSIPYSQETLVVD
APJ ag – activates the human apelin receptor APJ; P35414; CHO-K1 APJ PathHunter beta-arrestin, luminescence; 0% DMSO wells, 100% apelin; activation, % at 20 µM; 0.11% of 330,000 active;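 active = activation more than six SD over the plate average, tested at 20 µM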
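system = engineered CHO-K1 APJ arrestin reporter cells | input = 1000 cells per well | timing = overnight seeding, 90 min compound at 25 °C, 1 h detection | measured by = enzyme-fragment complementation luminescence | read-out = beta-arrestin recruitment to APJ as agonist activity, luminescent signal | control set = negative DMSO alone, positive Apelin-13 at 10 nM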
hiPSC survival – increases survival of single human iPS cells. survival enhancement, % at 20 µM. 0.044% of 360,000 active. AID 602274. hiPSC single-cell survival, ATPlite luminescence; 100% = ROCK inhibitor wells, 0% = DMSO; in the data active = survival enhancement above about 18%;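 also: cells exposed to compounds for 16 hours before the ATP read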
EBI2 antag – EBI2 (human) antagonism | P32249 | EBI2 beta-arrestin recruitment, luminescence, 7a,25-OHC stimulated | inhibition, % at 5 µM | 0.81% of 360,000 active | AID 651636; in the data active = inhibition above about 38%;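 also: enzyme fragment complementation signal reports receptor beta-arrestin coupling in cells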
EBI2 conf – EBI2 (human) antagonism, single concentration confirmation. 29% of 2,400 active. shares compounds with EBI2 antag. EBI2 beta-arrestin luminescence, 7a,25-OHC antagonism. inhibition, % at 5 µM. AID 651997;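 active = inhibition of at least 50%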
EBI2 agonist – counter-screen for EBI2 antagonists: EBI2 agonist activity; AID 652000; 2,400 tested, under 10 active; activation, % at 5 µM; shares compounds with EBI2 antag; EBI2-expressing cells, agonist mode, luminescence, 60 min; 0% vehicle, 100% 7α,25-dihydroxycholesterol control;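 active = activation of at least 50%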
bGal counter – beta-galactosidase inhibition counter-screen; shares compounds with EBI2 antag; purified beta-galactosidase, luminescent Galacton Star, 15 min; inhibition, % at 5 µM; 1% of 2,400 active;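 active = replicate-average signal at least 3 plate SD below neutral wells, shown as high inhibition, flagging enzyme-inhibiting false positives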;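 also: higher means stronger loss of beta-gal luminescence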
A number is an active result; . = inactive; / = not tested or not shown.

SMILES	CCR6 antagonist	CXCR6 block	APJ antag	APJ ag	hiPSC survival	EBI2 antag	EBI2 conf	EBI2 agonist	bGal counter
COc1ccc(-c2cc(C3CCN(Cc4cccc(C(F)(F)F)c4)CC3)[nH]n2)cc1	.	.	.	.	.	55	.	.	.
Cc1ccc(CCNC(=O)C23CN(Cc4ccccc4)CC2C(c2cccc([N+](=O)[O-])c2)=NO3)cc1 (stereo not drawn)	.	.	.	.	.	63	.	.	.
CC1(C)C2CCC1(C)C(NC(=O)/C=C/c1ccccc1)C2 (stereo not drawn)	.	.	.	.	.	46	.	.	.
O=C(NCc1ccccc1)c1ccc(C2SCC(=O)N2Cc2ccccc2)cc1 (stereo not drawn)	.	.	.	.	.	41	.	.	.
CC(=O)c1cccc(Nc2nc(-c3sc(C)nc3C)cs2)c1	.	.	.	.	.	52	.	.	.
Cc1ccc2[nH]c(C(=O)N3CCN(C=O)CC3)cc2c1	.	.	.	.	.	75	.	.	.
[O-][n+]1onc2c1CCc1c-2nc(-c2ccccc2)n1OCc1ccccc1	.	.	.	.	.	49	.	.	.
Cn1cc(C(=O)NS(=O)(=O)Nc2ccc(Br)cn2)c2ccccc21	.	.	.	.	.	.	/	/	/
Cc1cccc2c1N(CCOc1ccc(C(C)(C)C)cc1)C(=O)C2=O	.	.	.	.	.	.	/	/	/
Cc1ccc(C2NC(=O)c3ccccc3N2)c(C)c1 (stereo not drawn)	.	.	/	/	.	.	/	/	/
COc1ccccc1CNC(=O)CSc1ccc(Br)cc1	.	.	.	.	.	45	.	.	.
CCOC(=O)c1ccc2ncc(C(=O)OCC)c(NCCN3CCOCC3)c2c1	.	.	.	.	.	.	/	/	/
CN(Cc1ccccc1)C(=O)COC(=O)COc1ccc(Cl)cc1	.	.	.	.	.	.	/	/	/
CCN(C[C@H]1N[C@@](CC)(C(=O)OC)[C@H]2C(=O)N(C)C(=O)[C@@H]12)S(=O)(=O)c1ccc(OC(F)(F)F)cc1	.	.	.	.	.	.	/	/	/
Cc1cccc(Oc2ncc(-c3ccc(Cl)cc3)cn2)c1	.	.	.	.	.	44	.	.	.
CCOc1cccc(NC(=O)c2ccc(S(=O)(=O)N(C)C)cc2)c1	.	.	.	.	.	46	.	.	.
N#Cc1cnc(Oc2ccc(Cl)cc2)nc1N	.	.	.	.	.	47	.	.	.
COc1ccc([C@H]2CC(=O)C=C(c3cccc4c3sc3ccccc34)C2)cc1OC	.	.	.	.	.	59	.	.	.
COc1cc(C(=O)Nc2nnc(CC(=O)NCc3ccccc3)s2)cc(OC)c1OC	.	.	.	.	.	.	/	/	/
COc1ccc(OCC(=O)N2CCN(C(=O)c3ccc([N+](=O)[O-])cc3)CC2)cc1	.	.	.	.	.	88	60	.	.
O=C(c1ccc(Cl)cc1)C1CCN(C(=O)c2ccccc2)CC1	.	.	.	.	.	.	/	/	/
COc1cccc(OCCNc2cc(N3CCCCC3)ccc2[N+](=O)[O-])c1	.	.	.	.	.	61	.	.	.
Cn1c(=O)[nH]c(=O)c2c1nc(SCC(=O)O)n2Cc1ccccc1	.	.	.	.	.	.	/	/	/
O=C(c1cc2ccccc2o1)N1CCN(C/C=C/c2ccccc2)CC1	.	.	.	.	.	86	59	.	.
CC(C)N(C)c1ncnc2c1ncn2[C@H]1CN(Cc2ccc(-c3ccccc3)cc2)C[C@@H](CO)O1	/	.	/	/	.	57	.	.	.
